Assay results from ChEMBL document CHEMBL1828561, “Identification of a potent and selective free fatty acid receptor 1 (FFA1/GPR40) agonist with favorable physicochemical and in vitro ADME properties” (J Med Chem, 2011).
Values after ≈ are worked out from the molar mass of the structure shown. Active and inactive are the calls of the source. The rule behind the calls is not given here.

Experiments:
1321-N1 [1] = assay: Selectivity for human FFA1 receptor expressed in human 1321N1 cells over MT1 receptor; format: cell-based
1321-N1 [2] = assay: Selectivity for human FFA1 receptor expressed in human 1321N1 cells over CB1 receptor; format: cell-based
1321-N1 [3] = assay: Selectivity for human FFA1 receptor expressed in human 1321N1 cells over Na+ channel; format: cell-based
1321-N1 [4] = assay: Selectivity for human FFA1 receptor expressed in human 1321N1 cells over alpha1 receptor; format: cell-based
1321-N1 [5] = assay: Selectivity for human FFA1 receptor expressed in human 1321N1 cells over 5HT2A receptor; format: cell-based
1321-N1 [6] = assay: Selectivity for human FFA1 receptor expressed in human 1321N1 cells over V1a receptor; format: cell-based
1321-N1 [7] = assay: Selectivity for human FFA1 receptor expressed in human 1321N1 cells over beta1 receptor; format: cell-based
[8] = Chemical stability of the compound in PBS at 37 degC for 12 days; format: physicochemical; settings: read-out: Stability
Summary of the method: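 Stability followed in PBS at 37 °C over 12 days.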

1321-N1 [9] = assay: Selectivity for human FFA1 receptor expressed in human 1321N1 cells over Cl- channel; format: cell-based
1321-N1 [10] = assay: Selectivity for human FFA1 receptor expressed in human 1321N1 cells over 5HT3 receptor; format: cell-based
1321-N1 [11] = assay: Selectivity for human FFA1 receptor expressed in human 1321N1 cells over PPARgamma receptor; format: cell-based
1321-N1 [12] = assay: Selectivity for human FFA1 receptor expressed in human 1321N1 cells over 5HT1B receptor; format: cell-based
CYP2C9 = CYP2C9 (Homo sapiens, UniProt P11712); assay: Inhibition of CYP2C9 at 10 uM; format: ADME
1321-N1 [13] = assay: Selectivity for human FFA1 receptor expressed in human 1321N1 cells over AT1 receptor; format: cell-based
1321-N1 [14] = assay: Selectivity for human FFA1 receptor expressed in human 1321N1 cells over Mu receptor; format: cell-based
1321-N1 [15] = assay: Selectivity for human FFA1 receptor expressed in human 1321N1 cells over 5HT5a receptor; format: cell-based
1321-N1 [16] = assay: Selectivity for human FFA1 receptor expressed in human 1321N1 cells over alpha2 receptor; format: cell-based
[17] = Plasma protein binding in human; format: ADME, cell-free; settings: read-out: PPB (converted)
1321-N1 [18] = assay: Selectivity for human FFA1 receptor expressed in human 1321N1 cells over VPAC1 receptor; format: cell-based
CYP3A4 = CYP3A4 (Homo sapiens, UniProt P08684); assay: Inhibition of CYP3A4 at 10 uM; format: ADME
1321-N1 [19] = assay: Selectivity for human FFA1 receptor expressed in human 1321N1 cells over B2 receptor; format: cell-based
1321-N1 [20] = assay: Selectivity for human FFA1 receptor expressed in human 1321N1 cells over 5HT1A receptor; format: cell-based
[21] = Apparent permeability across methotrexate treated human HT-29 cells; format: ADME, cell-based
Summary of the method: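 HT29-MTX mucus-producing cells, passage 32, grown 23 days (TEER > 750 Ω cm²). Compound at 100 μM (10 mM DMSO stock diluted 1:100 in buffer). […] Non-permeated drug measured for recovery. Monolayer integrity checked by 20 μM carboxyfluorescein after 1 h and TEER.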

[22] = target: T1, Free fatty acid receptor 1 (Homo sapiens, UniProt O14842); assay: Agonist activity at human FFA1 receptor expressed in human 1321N1 cells assessed as calcium mobilization by fluorescence spectrophotometry relative to 10 uM TUG-20; format: functional, cell-based
Summary of the method: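 Human FFA1 stably expressed in 1321N1 cells kept under G418 selection, 30000–40000 cells/well. After 24 h, washed in Krebs-HEPES pH 7.4 and loaded 1 h at 37 °C with 1.5 μM Oregon Green 488 BAPTA-1/AM. Compound injected at 10-fold concentration at 37 °C; fluorescence ex 485/em 520 nm over 50 × 0.4 s. Efficacy as % of maximal response to 10 μM TUG-20.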

[23] = target: T1, Free fatty acid receptor 1; assay: Agonist activity at human FFA1 receptor expressed in human HEK293 assessed as accumulation of IP1 by time-resolved fluorescence assay; format: functional, cell-based
Summary of the method: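 Doxycycline-inducible FLAG-tagged human FFA1 in Flp-In T-Rex HEK293 cells, 100 000 cells/well (384-well). 20 min at 37 °C, then ligands in HBSS/10 mM HEPES/50 mM LiCl for 30 min. HTRF IP1 kit (d2 conjugate, Eu cryptate anti-IP1), 60 min at room temperature. 665/620 nm ratio expressed as ΔF%, normalized to maximal response at 10 μM of the reference agonist; n = 5.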

1321-N1 [24] = assay: Selectivity for human FFA1 receptor expressed in human 1321N1 cells over Delta2 receptor; format: cell-based
HEK293 = assay: Selectivity for human FFA1 receptor expressed in human 1321N1 cells over human FFA3 receptor expressed in HEK293 cells at 10 uM; format: cell-based
CYP1A2 = target: T2, CYP1A2 (Homo sapiens, UniProt P05177); assay: Inhibition of CYP1A2 at 10 uM; format: ADME
T2 sequence (P05177 whole entry): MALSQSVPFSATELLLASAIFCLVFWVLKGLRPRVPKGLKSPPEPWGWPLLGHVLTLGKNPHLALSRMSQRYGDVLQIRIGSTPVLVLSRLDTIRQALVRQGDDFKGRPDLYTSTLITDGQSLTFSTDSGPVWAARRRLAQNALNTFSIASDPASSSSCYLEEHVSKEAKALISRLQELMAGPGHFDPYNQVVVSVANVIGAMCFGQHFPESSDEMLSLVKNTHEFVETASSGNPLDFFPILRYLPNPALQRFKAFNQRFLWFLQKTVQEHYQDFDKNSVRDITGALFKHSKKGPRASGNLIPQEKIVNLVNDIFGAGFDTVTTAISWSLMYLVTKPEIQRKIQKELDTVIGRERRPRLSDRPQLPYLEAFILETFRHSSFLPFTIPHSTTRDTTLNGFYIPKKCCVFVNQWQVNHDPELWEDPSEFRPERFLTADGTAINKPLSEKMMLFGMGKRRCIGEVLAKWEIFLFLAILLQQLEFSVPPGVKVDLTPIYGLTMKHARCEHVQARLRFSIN

1321-N1 [25] = assay: Selectivity for human FFA1 receptor expressed in human 1321N1 cells over GABA receptor; format: cell-based
[26] = Aqueous solubility of the compound in PBS at pH 7.4; format: physicochemical
Summary of the method: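 Solubility measured in PBS at pH 7.4.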

1321-N1 [27] = assay: Selectivity for human FFA1 receptor expressed in human 1321N1 cells over Kv channel; format: cell-based
1321-N1 [28] = assay: Selectivity for human FFA1 receptor expressed in human 1321N1 cells over 5HT7 receptor; format: cell-based
1321-N1 [29] = assay: Selectivity for human FFA1 receptor expressed in human 1321N1 cells over M1 receptor; format: cell-based
[30] = Apparent permeability from apical to basolateral side of human Caco2/TC7 cells; format: ADME, cell-based; settings: Caco-2
Summary of the method: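 Caco-2 TC7 monolayers, apical to basolateral transport at pH 6.5 apical/7.4 basolateral.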

1321-N1 [31] = assay: Selectivity for human FFA1 receptor expressed in human 1321N1 cells over beta2 receptor; format: cell-based

T1 sequence (O14842 whole entry): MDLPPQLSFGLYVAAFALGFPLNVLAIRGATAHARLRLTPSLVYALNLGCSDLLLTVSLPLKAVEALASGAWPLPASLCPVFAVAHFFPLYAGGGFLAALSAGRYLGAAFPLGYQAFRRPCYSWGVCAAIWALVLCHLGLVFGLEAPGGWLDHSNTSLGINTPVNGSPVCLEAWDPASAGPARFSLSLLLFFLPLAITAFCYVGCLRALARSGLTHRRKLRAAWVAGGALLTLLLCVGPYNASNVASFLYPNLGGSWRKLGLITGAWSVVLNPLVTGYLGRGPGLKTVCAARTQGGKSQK
CYP2C9, sequence (P11712 whole entry): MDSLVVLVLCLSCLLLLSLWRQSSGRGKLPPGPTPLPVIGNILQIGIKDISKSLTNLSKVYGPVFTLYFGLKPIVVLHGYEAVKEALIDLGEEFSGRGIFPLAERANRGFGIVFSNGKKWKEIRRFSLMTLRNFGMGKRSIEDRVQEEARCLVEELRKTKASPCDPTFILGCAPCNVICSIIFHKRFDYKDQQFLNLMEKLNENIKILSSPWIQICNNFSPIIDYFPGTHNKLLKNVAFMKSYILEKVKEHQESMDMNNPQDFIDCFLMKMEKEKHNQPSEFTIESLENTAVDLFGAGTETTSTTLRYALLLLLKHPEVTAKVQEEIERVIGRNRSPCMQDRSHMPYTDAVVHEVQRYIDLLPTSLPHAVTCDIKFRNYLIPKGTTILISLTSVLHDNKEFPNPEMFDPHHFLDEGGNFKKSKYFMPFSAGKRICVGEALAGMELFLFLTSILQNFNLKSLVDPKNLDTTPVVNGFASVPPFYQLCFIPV
CYP3A4, sequence (P08684 whole entry): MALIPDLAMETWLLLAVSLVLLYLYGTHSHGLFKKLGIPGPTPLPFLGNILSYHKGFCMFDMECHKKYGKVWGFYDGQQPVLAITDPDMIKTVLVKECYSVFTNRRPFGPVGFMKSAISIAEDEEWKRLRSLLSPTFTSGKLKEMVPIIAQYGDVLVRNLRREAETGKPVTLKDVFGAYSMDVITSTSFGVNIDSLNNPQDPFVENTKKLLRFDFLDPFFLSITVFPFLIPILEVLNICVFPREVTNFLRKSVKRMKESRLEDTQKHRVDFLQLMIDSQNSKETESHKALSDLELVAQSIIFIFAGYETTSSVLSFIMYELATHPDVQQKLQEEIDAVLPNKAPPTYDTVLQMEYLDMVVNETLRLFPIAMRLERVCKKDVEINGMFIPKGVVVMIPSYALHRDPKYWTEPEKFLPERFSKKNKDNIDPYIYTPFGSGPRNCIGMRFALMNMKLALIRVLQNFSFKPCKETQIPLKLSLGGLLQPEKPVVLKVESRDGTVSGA

remaining at 288 h [8]: 99.9%
inhibition at 10 µM (CYP2C9): -4%
fraction unbound [17]: 0.031
inhibition at 10 µM (CYP3A4): 5%
Papp [21]: 16.4 ×10⁻⁶ cm/s
Efficacy [22]: 103%
Activity [23]: Active
inhibition at 10 µM (CYP1A2): -7%
solubility [26]: 199 µM (≈ 63.7 µg/mL)
Papp A→B [30]: 112 ×10⁻⁶ cm/s
Compound: O=C(O)CCc1ccc(C#Cc2cc(Cl)nc(Cl)c2)cc1
Selectivity ratio (1321-N1 [1]): > 100
Selectivity ratio (1321-N1 [2]): > 100
Selectivity ratio (1321-N1 [3]): > 100
Selectivity ratio (1321-N1 [4]): > 100
Selectivity ratio (1321-N1 [5]): > 100
Selectivity ratio (1321-N1 [6]): > 100
Selectivity ratio (1321-N1 [7]): > 100
Selectivity ratio (1321-N1 [9]): > 100
Selectivity ratio (1321-N1 [10]): > 100
Selectivity ratio (1321-N1 [11]): > 100
Selectivity ratio (1321-N1 [12]): > 100
Selectivity ratio (1321-N1 [13]): > 100
Selectivity ratio (1321-N1 [14]): > 100
Selectivity ratio (1321-N1 [15]): > 100
Selectivity ratio (1321-N1 [16]): > 100
Selectivity ratio (1321-N1 [18]): > 100
Selectivity ratio (1321-N1 [19]): > 100
Selectivity ratio (1321-N1 [20]): > 100
Selectivity ratio (1321-N1 [24]): > 100
Selectivity ratio (HEK293): > 100
Selectivity ratio (1321-N1 [25]): > 100
Selectivity ratio (1321-N1 [27]): > 100
Selectivity ratio (1321-N1 [28]): > 100
Selectivity ratio (1321-N1 [29]): > 100
Selectivity ratio (1321-N1 [31]): > 100
